The record followed here is ChEMBL document CHEMBL4196177, “Synthesis, Evaluation, and Structure-Activity Relationship Study of Lanosterol Derivatives To Reverse Mutant-Crystallin-Induced Protein Aggregation” (J Med Chem, 2018).

Molecules are shown by their SMILES. The source made the active and inactive calls. No cut-off for these calls is given here.

What all share (format): cell-based
For series [1], the system named is T1, Alpha-crystallin B chain (Homo sapiens), P02511 [R120G].
T1 sequence (whole entry): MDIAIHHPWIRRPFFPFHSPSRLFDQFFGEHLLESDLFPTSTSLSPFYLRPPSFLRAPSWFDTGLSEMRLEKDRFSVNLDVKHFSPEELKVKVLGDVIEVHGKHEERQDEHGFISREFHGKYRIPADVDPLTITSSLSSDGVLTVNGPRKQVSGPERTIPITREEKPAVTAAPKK
As to the kind of experiment: Inhibition of alpha-crystallin B R120G mutant (unknown origin)-induced intracellular protein aggregation expressed in human HeLa cells at 4 uM incubated for 6 to 8 hrs by fluorescence microscopy relative to untreated control. The method, boiled down: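 Cells were transfected with mutant crystallin constructs using Lipofectamine 2000 and cultured for 16 h until the overexpressed mutants formed aggregates. Compounds were then added to the culture medium and incubated for 6~8 h. Aggregate dissolution was scored by fluorescence microscopy. For αB R120G, % inhibition at 0.4 and 4 µM was calculated against DMSO-treated cells; values are mean ± error.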

For series [2], the system named is T2, Alpha-crystallin A chain (Homo sapiens), P02489 [Y118D].
T2 sequence (whole entry): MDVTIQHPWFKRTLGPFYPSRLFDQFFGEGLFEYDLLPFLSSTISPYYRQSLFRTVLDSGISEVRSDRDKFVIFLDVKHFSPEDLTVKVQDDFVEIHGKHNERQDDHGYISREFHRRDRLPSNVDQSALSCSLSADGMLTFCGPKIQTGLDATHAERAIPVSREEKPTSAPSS
Kind of series: Inhibition of alpha-crystallin A Y118D mutant (unknown origin)-induced intracellular protein aggregation expressed in human HeLa cells or HLE-B3 cells at 4 uM incubated for 6 to 8 hrs by fluorescence microscopy relative to untreated control. The method, boiled down: (§1)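 Cells were transfected with mutant crystallin and incubated 16 h to overexpress it and form aggregates. Compounds were then added to the medium for 6~8 h. Aggregates were scored by fluorescence microscopy, and percent inhibition was calculated against DMSO-treated cells.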

For series [3], the system named is T3, Beta-crystallin B2 (Homo sapiens), P43320 [V187E].
T3 sequence (whole entry): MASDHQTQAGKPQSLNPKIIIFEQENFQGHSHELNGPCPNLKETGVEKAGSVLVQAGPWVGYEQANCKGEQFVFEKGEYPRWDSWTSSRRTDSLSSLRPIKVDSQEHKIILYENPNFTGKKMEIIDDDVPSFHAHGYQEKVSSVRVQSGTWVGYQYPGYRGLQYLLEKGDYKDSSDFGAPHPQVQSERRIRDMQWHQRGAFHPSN
As to the kind of experiment: Inhibition of beta-crystallin B2 V187E mutant (unknown origin)-induced intracellular protein aggregation expressed in human HeLa cells or HLE-B3 cells at 4 uM incubated for 6 to 8 hrs by fluorescence microscopy relative to untreated control. In a few lines: as §1

The test system of series [4] is T4, Gamma-crystallin C (Homo sapiens), P07315 [G129C].
T4 sequence (whole entry): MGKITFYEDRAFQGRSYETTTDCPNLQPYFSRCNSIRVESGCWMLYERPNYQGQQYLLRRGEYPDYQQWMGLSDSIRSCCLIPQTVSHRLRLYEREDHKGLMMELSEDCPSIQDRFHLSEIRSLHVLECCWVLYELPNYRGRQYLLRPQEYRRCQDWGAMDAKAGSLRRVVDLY
As to the kind of experiment: Inhibition of gamma-crystallin C G129C mutant (unknown origin)-induced intracellular protein aggregation expressed in human HeLa cells or HLE-B3 cells at 4 uM incubated for 6 to 8 hrs by fluorescence microscopy relative to untreated control. The method, boiled down:
as §1

For series [5], the system named is T5, Gamma-crystallin D (Homo sapiens), P07320 [W43R].
T5 sequence (whole entry): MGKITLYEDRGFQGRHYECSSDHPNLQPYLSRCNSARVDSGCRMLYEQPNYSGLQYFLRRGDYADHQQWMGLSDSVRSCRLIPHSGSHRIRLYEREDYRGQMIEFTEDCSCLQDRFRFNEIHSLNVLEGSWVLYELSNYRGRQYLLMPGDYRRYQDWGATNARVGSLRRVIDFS
Kind of series: Inhibition of gamma-crystallin D W43R mutant (unknown origin)-induced intracellular protein aggregation expressed in human HeLa cells or HLE-B3 cells at 4 uM incubated for 6 to 8 hrs by fluorescence microscopy relative to untreated control. In a few lines: as §1

In another series the test system is HeLa. As to the kind of experiment: Toxicity in human HeLa cells transfected with peGFP-N1 assessed as reduction in cell viability of at 0.04 to 4 uM incubated for 12 hrs by CCK8 assay. A general note: Tetrazolium dyes change colour on reduction, which living cells bring about.
The nature of series [6]: Toxicity in human HLE-B3 cells transfected with peGFP-N1 assessed as reduction in cell viability of at 0.04 to 4 uM incubated for 12 hrs by CCK8 assay.
The subject of series [7] is T1, Alpha-crystallin B chain (Homo sapiens), P02511 [R120G]. As to the kind of experiment: Inhibition of alpha-crystallin B R120G mutant (unknown origin)-induced cytotoxicity in human HeLa cells assessed as increase in cell viability at 0.04 to 4 uM incubated for 12 hrs by CCK8 assay.
Series [8] shares this test system. As to the kind of experiment: Inhibition of alpha-crystallin B R120G mutant (unknown origin)-induced cytotoxicity in human HLE-B3 cells assessed as increase in cell viability at 0.04 to 4 uM incubated for 12 hrs by CCK8 assay.
For series [9], the system named is T3, Beta-crystallin B2 (Homo sapiens), P43320 [V187E]. As to the kind of experiment: Inhibition of beta-crystallin B2 V187E mutant (unknown origin)-induced cytotoxicity in human HeLa cells assessed as increase in cell viability at 0.04 to 4 uM incubated for 12 hrs by CCK8 assay.
For series [10] the test system is unchanged. As to the kind of experiment: Inhibition of beta-crystallin B2 V187E mutant (unknown origin)-induced cytotoxicity in human HLE-B3 cells assessed as increase in cell viability at 0.04 to 4 uM incubated for 12 hrs by CCK8 assay.
Series [11] has as its system T4, Gamma-crystallin C (Homo sapiens), P07315 [G129C]. Kind of series: Inhibition of gamma-crystallin C G129C mutant (unknown origin)-induced cytotoxicity in human HeLa cells assessed as increase in cell viability at 0.04 to 4 uM incubated for 12 hrs by CCK8 assay.
For series [12] the test system is unchanged. As to the kind of experiment: Inhibition of gamma-crystallin C G129C mutant (unknown origin)-induced cytotoxicity in human HLE-B3 cells assessed as increase in cell viability at 0.04 to 4 uM incubated for 12 hrs by CCK8 assay.

`O=C1O[C@H]([C@@H](O)CO)C([O-])=C1O.[Na+]`: in series [1], the inhibition result is “inactive”.

Regarding `O=C(O)COc1nn(Cc2ccccc2)c2ccccc12`, the inhibition result in [1] is “inactive”.

As to `CC(C)=CCC[C@@H](C)[C@H]1CC[C@@]2(C)C3=C(CC[C@]12C)[C@@]1(C)CC[C@H](O)C(C)(C)[C@@H]1CC3`, the inhibition result in series [2], in series [3], in series [4] and in series [5] was “Active” throughout.

On to `C[C@H](CCCC(C)(C)O)[C@H]1CC[C@H]2[C@@H]3CC=C4C[C@@H](O)CC[C@]4(C)[C@H]3CC[C@]12C`, for which the inhibition result in series [2] was “Active”. The Activity entry (in the series with HeLa; in series [6]) was “Toxic” each time. The inhibition entry in series [7], in series [8], in [9], in series [10], in series [11] and in series [12] was “inactive” throughout.

With `O=C(O)c1cc(O)c2c3nc4ccccc4oc-3cc(=O)c2n1`, the inhibition entry in series [1] was “inactive”.

`N[C@@H](CCC(=O)N[C@@H](CS)C(=O)NCC(=O)O)C(=O)O`: the inhibition entry in [1] was “inactive”.
